Our source for the ED50 and Ki values is ChEMBL document CHEMBL1143724, “4-Amino-5-vinyl-3(2H)-pyridazinones and analogues as potent antinociceptive agents: Synthesis, SARs, and preliminary studies on the mechanism of action” (Bioorg Med Chem, 2007).

Structures are written as SMILES. Some results are limits rather than exact numbers.

Usually ED50 stands for the dose at which the effect has come halfway, by size or by number of responders. The term Ki denotes a dissociation constant, usually derived from enzyme kinetics or from competition with a known ligand. A high value points to weaker binding.

The subject of test [1] is Mus musculus. Nature of the test: Antinociceptive effect in sc dosed CD1 mouse. It is filed as functional. Summed up:
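Acetic acid abdominal constriction test, with compounds given sc 30 min before acetic acid. Writhes counted over 10 min. A response was scored as protected if below 3 SD of the control mean. Six to 8 mice per dose, at least 18 per experiment.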

In test [2] the target is Mu-type opioid receptor (Homo sapiens, UniProt P35372). Nature of the test: Binding affinity to mu opioid receptor.
Chain of Mu-type opioid receptor (P35372 whole entry): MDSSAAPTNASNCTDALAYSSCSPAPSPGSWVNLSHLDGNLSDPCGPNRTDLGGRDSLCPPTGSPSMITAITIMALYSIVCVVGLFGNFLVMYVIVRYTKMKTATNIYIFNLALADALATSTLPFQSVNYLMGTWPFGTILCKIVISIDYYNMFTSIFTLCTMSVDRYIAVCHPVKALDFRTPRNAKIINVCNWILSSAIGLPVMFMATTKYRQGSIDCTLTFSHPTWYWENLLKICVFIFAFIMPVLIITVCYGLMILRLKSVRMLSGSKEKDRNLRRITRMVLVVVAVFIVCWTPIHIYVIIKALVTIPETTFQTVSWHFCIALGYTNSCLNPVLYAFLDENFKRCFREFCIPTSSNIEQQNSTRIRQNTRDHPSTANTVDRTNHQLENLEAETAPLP
Test [3] addresses Kappa-type opioid receptor (Homo sapiens, UniProt P41145). Description: Binding affinity to kappa opioid receptor.
Test [4] addresses Delta-type opioid receptor (Homo sapiens, UniProt P41143). Description: Binding affinity to delta opioid receptor.

Chain of Delta-type opioid receptor (P41143 whole entry): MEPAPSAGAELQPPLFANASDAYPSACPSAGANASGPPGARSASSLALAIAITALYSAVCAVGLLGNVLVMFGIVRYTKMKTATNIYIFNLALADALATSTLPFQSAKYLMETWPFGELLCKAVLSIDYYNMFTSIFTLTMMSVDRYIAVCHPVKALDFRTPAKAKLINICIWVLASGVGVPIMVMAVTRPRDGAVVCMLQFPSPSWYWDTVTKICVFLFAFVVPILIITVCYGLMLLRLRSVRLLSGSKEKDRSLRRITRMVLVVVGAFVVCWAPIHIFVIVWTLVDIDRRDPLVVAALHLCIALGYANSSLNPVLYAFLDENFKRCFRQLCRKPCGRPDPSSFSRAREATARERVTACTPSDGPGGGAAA
Chain of Kappa-type opioid receptor (P41145 whole entry): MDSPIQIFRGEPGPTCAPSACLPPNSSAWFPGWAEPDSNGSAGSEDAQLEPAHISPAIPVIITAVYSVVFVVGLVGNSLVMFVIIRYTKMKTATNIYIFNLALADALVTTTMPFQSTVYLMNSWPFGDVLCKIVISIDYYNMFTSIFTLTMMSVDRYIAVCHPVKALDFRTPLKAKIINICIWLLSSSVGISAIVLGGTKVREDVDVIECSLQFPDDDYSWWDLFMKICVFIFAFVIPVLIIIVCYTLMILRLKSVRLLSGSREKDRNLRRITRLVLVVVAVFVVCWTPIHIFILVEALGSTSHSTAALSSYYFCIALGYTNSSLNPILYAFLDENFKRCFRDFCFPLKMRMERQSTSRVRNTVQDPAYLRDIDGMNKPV

In test [1], `C=Cc1c(-c2ccccc2)nn(C)c(=O)c1NCCc1ccccc1` showed an ED50 of 89.4 mg/kg.
As to `C=Cc1c(-c2ccccc2)nn(CCCC)c(=O)c1N`, the inhibitory constant (Ki) in test [2], in test [3] and in test [4] was > 10 µM each time.
